Source: ChEMBL document CHEMBL3580567 (J Med Chem, 2015)
The source made the active and inactive calls. No cut-off for these calls is given here.

What was measured:
[1] = target: T1, Melatonin receptor type 1B (Homo sapiens, UniProt P49286); assay: Displacement of 2-[125I]-iodomelatonin from human melatonin receptor-2 transfected in CHO cell membranes after 120 mins
T1 sequence (P49286 whole entry): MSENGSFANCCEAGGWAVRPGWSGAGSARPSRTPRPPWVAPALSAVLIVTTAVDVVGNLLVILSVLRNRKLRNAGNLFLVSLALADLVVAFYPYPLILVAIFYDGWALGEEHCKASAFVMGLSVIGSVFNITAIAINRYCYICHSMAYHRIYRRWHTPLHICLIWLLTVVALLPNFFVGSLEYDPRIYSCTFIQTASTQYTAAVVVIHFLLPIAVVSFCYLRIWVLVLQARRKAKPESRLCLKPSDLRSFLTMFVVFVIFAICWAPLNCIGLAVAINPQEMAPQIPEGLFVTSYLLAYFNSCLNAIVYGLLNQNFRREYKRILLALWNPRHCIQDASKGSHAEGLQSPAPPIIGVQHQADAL

[2] = organism: Homo sapiens; assay: Selectivity ratio of Ki for human melatonin receptor-1 to Ki for human melatonin receptor-2
[3] = Permeability of the compound at 100 ug/ml after 240 mins by PAMPA; assay type: physicochemical; conditions: 4 h
Method in brief: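 For PAMPA-BBB, the filter was coated with porcine brain lipid in dodecane (20 mg/mL). Donor compound was 100 µg/mL in PBS:ethanol 70:30, pH 7.4, and the acceptor held PBS:ethanol 70:30. Plates were incubated 240 min at 25 °C. Acceptor concentration was read by UV-Vis at five wavelengths in four wells, over at least three runs. Eleven quality-control standards were included.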

[4] = Induction of primary neuronal stem cell differentiation derived from subgranular zone of dentate gyrus of Wistar rat hippocampus assessed as upregulation of TuJ1 expression incubated for 7 days followed by 48 hrs incubation in presence of serum and absence of EGF by DAPI staining-based fluorescence microscopic analysis; assay type: functional, tissue-based; conditions: Primary neuron
Method in brief: (§1)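 Neurospheres came from the SGZ of the dentate gyrus of adult male Wistar rats (8-12 weeks). They were grown in DMEM/F12 with 10 ng/mL EGF, 10 ng/mL FGF and B27. After 3 days, cultures were treated with compounds for 7 days. They were then plated on poly-L-lysine coverslips for 48 h with serum and without growth factors. Cells were immunostained for TuJ1 and MAP-2 with DAPI nuclei. Positive cells were counted by fluorescence microscopy in five NS per condition over three independent experiments. Untreated cultures gave basal values.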

[5] = Induction of primary neuronal stem cell maturation derived from subgranular zone of dentate gyrus of Wistar rat hippocampus assessed as upregulation of MAP-2 expression incubated for 7 days by DAPI staining-based fluorescence microscopic analysis; assay type: functional; conditions: Primary neuron; method in brief: as §1
[6] = target: Glycogen synthase kinase-3 beta (Homo sapiens) (UniProt P49841); assay: Binding affinity to GSK-3beta receptor (unknown origin) at 10 uM
[7] = target: 5-hydroxytryptamine receptor 2A (Homo sapiens) (UniProt P28223); assay: Binding affinity to 5HT-2A receptor (unknown origin) at 10 uM
[8] = target: 5-hydroxytryptamine receptor 2B (Homo sapiens) (UniProt P41595); assay: Binding affinity to 5HT-2B receptor (unknown origin) at 10 uM
[9] = target: T2, Retinoic acid receptor alpha (Homo sapiens) (UniProt P10276); assay: Binding affinity to RARalpha (unknown origin) at 10 uM
T2 sequence (whole entry): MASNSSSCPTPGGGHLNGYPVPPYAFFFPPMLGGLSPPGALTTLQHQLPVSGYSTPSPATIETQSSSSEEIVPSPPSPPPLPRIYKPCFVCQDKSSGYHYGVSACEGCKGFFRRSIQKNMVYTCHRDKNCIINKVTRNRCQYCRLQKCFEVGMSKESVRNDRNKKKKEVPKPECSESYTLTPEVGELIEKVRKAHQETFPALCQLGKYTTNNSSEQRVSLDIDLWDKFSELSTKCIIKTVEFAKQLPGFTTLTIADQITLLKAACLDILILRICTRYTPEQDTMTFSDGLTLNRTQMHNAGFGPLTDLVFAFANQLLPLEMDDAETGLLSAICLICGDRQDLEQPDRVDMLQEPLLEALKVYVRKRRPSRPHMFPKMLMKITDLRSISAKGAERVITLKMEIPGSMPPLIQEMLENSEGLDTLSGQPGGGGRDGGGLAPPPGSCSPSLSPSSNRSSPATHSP

[10] = target: T1, Melatonin receptor type 1B; assay: Agonist activity at human recombinant melatonin receptor-2 expressed in CHO cells assessed as decrease of cAMP level after 10 mins by HTRF assay; assay type: functional, cell-based
Method in brief: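 Functional agonist profiling was done by CEREP on cells expressing human recombinant MT receptors. MT1 was read by cellular dielectric spectroscopy and MT2 by homogeneous time-resolved fluorescence. The protocols are those on the company website.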

5-hydroxytryptamine receptor 2A (Homo sapiens), sequence (P28223 whole entry): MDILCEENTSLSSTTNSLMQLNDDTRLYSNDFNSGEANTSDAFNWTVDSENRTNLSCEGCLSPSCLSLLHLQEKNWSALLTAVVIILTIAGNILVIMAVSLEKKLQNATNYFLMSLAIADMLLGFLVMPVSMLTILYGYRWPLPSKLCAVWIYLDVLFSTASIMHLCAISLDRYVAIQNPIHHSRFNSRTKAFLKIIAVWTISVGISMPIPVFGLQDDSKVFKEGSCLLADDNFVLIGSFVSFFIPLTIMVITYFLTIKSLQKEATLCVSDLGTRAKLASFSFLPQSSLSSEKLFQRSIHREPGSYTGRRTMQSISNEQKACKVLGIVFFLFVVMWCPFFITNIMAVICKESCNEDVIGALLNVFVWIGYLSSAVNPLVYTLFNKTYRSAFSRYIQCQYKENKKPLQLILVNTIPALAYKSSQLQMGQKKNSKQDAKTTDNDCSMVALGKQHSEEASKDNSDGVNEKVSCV
Glycogen synthase kinase-3 beta (Homo sapiens), sequence (P49841 whole entry, looked up): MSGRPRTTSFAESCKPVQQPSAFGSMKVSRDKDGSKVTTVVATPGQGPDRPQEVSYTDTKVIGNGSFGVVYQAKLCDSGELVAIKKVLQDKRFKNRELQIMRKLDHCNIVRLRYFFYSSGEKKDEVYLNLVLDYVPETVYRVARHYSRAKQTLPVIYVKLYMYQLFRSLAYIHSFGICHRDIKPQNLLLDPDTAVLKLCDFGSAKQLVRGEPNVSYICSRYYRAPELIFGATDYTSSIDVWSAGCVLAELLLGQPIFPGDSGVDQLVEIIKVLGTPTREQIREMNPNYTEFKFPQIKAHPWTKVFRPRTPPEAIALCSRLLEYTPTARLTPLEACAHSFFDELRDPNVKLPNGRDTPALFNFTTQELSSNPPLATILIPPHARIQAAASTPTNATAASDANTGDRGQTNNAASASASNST
5-hydroxytryptamine receptor 2B (Homo sapiens), sequence (P41595 whole entry): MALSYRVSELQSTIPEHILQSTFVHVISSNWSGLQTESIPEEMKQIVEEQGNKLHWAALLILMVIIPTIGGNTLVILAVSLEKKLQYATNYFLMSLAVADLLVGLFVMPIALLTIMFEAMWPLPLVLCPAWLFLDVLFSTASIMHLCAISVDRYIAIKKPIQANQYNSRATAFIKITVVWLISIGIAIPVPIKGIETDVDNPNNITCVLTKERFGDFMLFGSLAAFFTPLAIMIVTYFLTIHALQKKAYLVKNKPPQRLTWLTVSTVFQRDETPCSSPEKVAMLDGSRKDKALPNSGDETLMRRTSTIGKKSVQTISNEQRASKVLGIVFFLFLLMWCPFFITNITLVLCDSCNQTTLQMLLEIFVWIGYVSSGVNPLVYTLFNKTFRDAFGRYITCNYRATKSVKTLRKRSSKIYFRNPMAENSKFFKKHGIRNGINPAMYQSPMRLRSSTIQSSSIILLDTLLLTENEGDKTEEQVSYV

- Ki [1]: 190 nM
- Ratio Ki [2]: 3.6
- permeability [3]: permeable
- Activity [6]: inactive
- Activity [7]: inactive
- Activity [8]: inactive
- Activity [9]: inactive
- EC50 [10]: 1600 nM
SMILES: COc1ccc2[nH]cc(CCc3nnc(C)o3)c2c1
- Activity [4]: Dose-dependent effect
- Activity [5]: Dose-dependent effect
